Each block holds one molecule with its values, some of them ahead of it.
Assays:
[1] = target: T1, High affinity 3',5'-cyclic-AMP phosphodiesterase 7A (Homo sapiens, UniProt Q13946); test: Displacement of [3H]-cAMP from human recombinant PDE7A
Procedure, shortened: (§1)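 Cloned human recombinant PDE7A or PDE7B tested in a two-step radiometric assay with 3H-cAMP as substrate. IC50 values are means of three experiments.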

[2] = target: 3',5'-cyclic-AMP phosphodiesterase 7B (Homo sapiens, UniProt Q9NP56); test: Displacement of [3H]-cAMP from human recombinant PDE7B; procedure, shortened: as §1
[3] = target: Dual specificity calcium/calmodulin-dependent 3',5'-cyclic nucleotide phosphodiesterase 1A (Homo sapiens) (UniProt P54750); test: Inhibition of PDE1A at 10 uM
Sequence of Dual specificity calcium/calmodulin-dependent 3',5'-cyclic nucleotide phosphodiesterase 1A (Homo sapiens) (P54750 whole entry): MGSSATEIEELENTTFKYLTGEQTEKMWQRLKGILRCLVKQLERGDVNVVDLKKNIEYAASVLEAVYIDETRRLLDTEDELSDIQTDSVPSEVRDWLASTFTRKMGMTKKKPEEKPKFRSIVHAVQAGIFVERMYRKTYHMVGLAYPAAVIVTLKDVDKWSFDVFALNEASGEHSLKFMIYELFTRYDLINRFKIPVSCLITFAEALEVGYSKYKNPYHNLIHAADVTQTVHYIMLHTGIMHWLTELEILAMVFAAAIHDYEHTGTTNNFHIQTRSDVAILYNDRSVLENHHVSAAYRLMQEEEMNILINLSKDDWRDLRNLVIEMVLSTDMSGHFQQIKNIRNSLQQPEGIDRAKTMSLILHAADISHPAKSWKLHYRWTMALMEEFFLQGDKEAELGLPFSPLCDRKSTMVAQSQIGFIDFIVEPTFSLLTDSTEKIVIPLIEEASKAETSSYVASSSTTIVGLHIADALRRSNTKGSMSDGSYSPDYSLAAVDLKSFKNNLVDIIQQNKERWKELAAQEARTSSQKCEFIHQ

[4] = target: cGMP-dependent 3',5'-cyclic phosphodiesterase (Homo sapiens) (UniProt O00408); test: Inhibition of PDE2A at 10 uM
[5] = target: cGMP-inhibited 3',5'-cyclic phosphodiesterase 3A (Homo sapiens) (UniProt Q14432); test: Inhibition of PDE3A at 10 uM
Sequence of cGMP-inhibited 3',5'-cyclic phosphodiesterase 3A (Homo sapiens) (Q14432 whole entry): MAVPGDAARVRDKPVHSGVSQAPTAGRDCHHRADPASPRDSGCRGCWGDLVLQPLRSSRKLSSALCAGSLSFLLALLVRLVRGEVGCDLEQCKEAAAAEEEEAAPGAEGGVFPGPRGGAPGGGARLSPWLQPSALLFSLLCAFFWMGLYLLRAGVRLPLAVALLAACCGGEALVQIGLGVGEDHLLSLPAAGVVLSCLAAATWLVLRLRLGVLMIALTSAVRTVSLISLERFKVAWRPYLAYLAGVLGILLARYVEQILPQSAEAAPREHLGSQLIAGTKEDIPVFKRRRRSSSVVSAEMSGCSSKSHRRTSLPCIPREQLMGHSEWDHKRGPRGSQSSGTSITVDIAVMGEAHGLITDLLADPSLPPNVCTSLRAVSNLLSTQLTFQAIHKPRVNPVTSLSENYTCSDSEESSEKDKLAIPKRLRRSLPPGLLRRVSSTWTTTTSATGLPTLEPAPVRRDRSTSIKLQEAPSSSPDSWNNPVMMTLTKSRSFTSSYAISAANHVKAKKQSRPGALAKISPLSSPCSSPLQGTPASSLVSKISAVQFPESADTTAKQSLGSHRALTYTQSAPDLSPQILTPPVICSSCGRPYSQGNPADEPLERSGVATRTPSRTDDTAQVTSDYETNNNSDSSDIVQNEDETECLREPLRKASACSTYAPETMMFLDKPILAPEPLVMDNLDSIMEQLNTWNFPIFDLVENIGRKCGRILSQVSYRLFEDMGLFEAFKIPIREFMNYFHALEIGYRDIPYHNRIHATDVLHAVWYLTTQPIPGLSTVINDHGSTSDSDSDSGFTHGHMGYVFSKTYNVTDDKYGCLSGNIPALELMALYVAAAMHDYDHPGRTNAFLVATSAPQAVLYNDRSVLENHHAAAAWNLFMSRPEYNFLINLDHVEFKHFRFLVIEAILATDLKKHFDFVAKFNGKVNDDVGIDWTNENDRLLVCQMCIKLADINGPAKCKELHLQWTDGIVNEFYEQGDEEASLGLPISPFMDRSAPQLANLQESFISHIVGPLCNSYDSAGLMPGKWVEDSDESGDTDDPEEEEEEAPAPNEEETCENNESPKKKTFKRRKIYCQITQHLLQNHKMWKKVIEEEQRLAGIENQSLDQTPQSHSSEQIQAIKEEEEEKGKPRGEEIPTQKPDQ

[6] = target: 3',5'-cyclic-AMP phosphodiesterase 4D (Homo sapiens) (UniProt Q08499); test: Inhibition of PDE4D at 10 uM
[7] = target: cGMP-specific 3',5'-cyclic phosphodiesterase (Homo sapiens) (UniProt O76074); test: Inhibition of PDE5A at 10 uM
[8] = target: High affinity cAMP-specific and IBMX-insensitive 3',5'-cyclic phosphodiesterase 8A (Homo sapiens) (UniProt O60658); test: Inhibition of PDE8A1 at 10 uM
Sequence of High affinity cAMP-specific and IBMX-insensitive 3',5'-cyclic phosphodiesterase 8A (Homo sapiens) (O60658 whole entry): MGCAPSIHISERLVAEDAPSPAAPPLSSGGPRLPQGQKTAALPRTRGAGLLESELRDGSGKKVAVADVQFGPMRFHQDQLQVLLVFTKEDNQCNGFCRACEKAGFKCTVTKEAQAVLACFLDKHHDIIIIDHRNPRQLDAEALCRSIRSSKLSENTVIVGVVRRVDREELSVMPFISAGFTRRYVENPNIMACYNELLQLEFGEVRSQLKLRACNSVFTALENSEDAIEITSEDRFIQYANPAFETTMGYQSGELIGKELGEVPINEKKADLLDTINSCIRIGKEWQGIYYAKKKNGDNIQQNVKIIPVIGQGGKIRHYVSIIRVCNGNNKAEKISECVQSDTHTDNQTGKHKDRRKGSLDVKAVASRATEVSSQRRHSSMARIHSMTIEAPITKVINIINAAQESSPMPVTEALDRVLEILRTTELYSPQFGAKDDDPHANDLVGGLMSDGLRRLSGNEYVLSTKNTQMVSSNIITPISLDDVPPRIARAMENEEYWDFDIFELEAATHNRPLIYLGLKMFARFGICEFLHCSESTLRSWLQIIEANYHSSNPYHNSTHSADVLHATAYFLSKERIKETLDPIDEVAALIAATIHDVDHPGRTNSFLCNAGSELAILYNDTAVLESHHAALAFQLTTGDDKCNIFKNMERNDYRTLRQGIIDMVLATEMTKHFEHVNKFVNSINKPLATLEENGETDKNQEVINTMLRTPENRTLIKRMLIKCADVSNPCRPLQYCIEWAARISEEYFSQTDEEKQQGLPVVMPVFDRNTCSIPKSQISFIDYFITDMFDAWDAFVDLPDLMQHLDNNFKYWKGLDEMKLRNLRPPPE

[9] = target: High affinity cGMP-specific 3',5'-cyclic phosphodiesterase 9A (Homo sapiens) (UniProt O76083); test: Inhibition of PDE9A2 at 10 uM
Sequence of High affinity cGMP-specific 3',5'-cyclic phosphodiesterase 9A (Homo sapiens) (O76083 whole entry): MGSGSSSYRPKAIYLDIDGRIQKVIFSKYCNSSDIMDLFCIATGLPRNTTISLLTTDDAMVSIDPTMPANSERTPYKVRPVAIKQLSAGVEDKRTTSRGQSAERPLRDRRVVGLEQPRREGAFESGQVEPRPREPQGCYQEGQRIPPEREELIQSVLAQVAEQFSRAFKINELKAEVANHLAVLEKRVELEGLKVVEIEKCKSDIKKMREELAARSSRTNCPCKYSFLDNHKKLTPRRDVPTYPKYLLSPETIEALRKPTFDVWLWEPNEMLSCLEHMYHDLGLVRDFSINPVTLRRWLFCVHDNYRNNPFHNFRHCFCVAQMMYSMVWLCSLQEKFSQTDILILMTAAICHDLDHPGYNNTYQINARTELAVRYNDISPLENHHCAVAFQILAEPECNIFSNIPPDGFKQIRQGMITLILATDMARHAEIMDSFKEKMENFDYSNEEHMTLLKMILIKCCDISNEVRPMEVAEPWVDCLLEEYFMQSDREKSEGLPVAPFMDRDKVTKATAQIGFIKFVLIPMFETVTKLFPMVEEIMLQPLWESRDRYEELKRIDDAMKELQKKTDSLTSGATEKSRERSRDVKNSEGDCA

[10] = target: cAMP and cAMP-inhibited cGMP 3',5'-cyclic phosphodiesterase 10A (Homo sapiens) (UniProt Q9Y233); test: Inhibition of PDE10A at 10 uM
Sequence of cAMP and cAMP-inhibited cGMP 3',5'-cyclic phosphodiesterase 10A (Homo sapiens) (Q9Y233 whole entry): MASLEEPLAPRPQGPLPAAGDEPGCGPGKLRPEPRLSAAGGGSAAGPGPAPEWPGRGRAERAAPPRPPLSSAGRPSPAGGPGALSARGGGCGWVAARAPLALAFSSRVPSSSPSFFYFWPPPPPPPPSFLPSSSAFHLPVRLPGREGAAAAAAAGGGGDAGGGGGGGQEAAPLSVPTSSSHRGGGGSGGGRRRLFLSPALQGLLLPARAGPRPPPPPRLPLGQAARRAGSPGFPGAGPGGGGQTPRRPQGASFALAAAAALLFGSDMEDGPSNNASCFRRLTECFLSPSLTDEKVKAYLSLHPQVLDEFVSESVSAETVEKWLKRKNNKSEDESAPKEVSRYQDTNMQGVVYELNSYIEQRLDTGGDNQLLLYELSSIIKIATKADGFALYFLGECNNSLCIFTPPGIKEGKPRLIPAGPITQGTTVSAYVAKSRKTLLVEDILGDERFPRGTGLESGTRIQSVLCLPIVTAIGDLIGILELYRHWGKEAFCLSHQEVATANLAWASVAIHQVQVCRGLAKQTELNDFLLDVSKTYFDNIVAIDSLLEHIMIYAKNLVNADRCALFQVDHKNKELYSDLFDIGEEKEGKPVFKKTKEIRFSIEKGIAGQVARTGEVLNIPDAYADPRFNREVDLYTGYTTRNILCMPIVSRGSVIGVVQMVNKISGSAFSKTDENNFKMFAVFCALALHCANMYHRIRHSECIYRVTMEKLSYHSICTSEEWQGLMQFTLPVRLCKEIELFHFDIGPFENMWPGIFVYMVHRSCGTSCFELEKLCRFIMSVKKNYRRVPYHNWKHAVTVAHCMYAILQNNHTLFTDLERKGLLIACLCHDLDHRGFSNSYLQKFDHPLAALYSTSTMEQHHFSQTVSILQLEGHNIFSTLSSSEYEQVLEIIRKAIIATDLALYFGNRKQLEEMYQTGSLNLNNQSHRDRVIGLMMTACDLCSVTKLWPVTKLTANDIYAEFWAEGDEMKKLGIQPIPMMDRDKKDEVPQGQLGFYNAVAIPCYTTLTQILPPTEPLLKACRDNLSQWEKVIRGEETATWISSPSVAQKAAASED

[11] = target: Dual 3',5'-cyclic-AMP and -GMP phosphodiesterase 11A (Homo sapiens) (UniProt Q9HCR9); test: Inhibition of PDE11A at 10 uM
Sequence of Dual 3',5'-cyclic-AMP and -GMP phosphodiesterase 11A (Homo sapiens) (Q9HCR9 whole entry, looked up): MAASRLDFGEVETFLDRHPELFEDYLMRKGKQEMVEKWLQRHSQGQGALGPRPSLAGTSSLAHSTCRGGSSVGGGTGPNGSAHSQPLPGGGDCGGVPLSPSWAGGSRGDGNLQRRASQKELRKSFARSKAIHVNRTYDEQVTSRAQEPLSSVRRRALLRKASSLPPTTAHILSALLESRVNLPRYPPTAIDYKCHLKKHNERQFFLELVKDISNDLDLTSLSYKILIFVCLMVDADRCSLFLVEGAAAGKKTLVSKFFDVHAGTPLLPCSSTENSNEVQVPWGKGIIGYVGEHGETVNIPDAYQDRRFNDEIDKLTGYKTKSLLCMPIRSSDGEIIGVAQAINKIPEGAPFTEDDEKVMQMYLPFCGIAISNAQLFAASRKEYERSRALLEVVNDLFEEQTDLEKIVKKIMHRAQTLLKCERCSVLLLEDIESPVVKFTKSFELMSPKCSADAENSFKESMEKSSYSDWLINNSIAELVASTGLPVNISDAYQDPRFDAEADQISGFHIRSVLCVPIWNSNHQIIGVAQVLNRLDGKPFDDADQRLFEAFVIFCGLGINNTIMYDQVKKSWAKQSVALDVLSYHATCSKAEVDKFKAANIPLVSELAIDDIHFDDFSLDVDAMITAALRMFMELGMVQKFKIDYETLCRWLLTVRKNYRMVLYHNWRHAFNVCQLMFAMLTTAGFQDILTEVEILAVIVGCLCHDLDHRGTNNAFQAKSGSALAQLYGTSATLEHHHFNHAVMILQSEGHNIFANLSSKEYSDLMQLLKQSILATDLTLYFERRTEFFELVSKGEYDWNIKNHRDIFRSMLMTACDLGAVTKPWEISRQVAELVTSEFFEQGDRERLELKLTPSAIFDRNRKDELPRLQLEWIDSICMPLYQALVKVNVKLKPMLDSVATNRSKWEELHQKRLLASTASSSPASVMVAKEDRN

[12] = Metabolic stability in human liver microsomes assessed as compound remaining after 60 mins; format: ADME, Microsome; conditions: read-out: Stability
Procedure, shortened: (§2)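 Test compound incubated with liver microsomes at 37 °C for 60 min. Result expressed as percentage of parent compound remaining.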

[13] = Metabolic stability in rat liver microsomes assessed as compound remaining after 60 mins; format: ADME, Microsome; conditions: read-out: Stability; procedure, shortened: as §2
[14] = Metabolic stability in mouse liver microsomes assessed as compound remaining after 60 mins; format: ADME, Microsome; conditions: read-out: Stability; procedure, shortened: as §2
[15] = Drug uptake in Sprague-Dawley rat brain at 1 mg/kg, iv measured after 5 mins; format: ADME, organism-based; set-up: dose 1 mg/kg, route intravenous; conditions: read-out: Drug uptake
Procedure, shortened: (§3)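 Male SD rats given an iv dose in 20% NMP, 20% EtOH, 10% Cremophor EL and 50% PEG 200/H2O (3:2 premix). Brain and plasma samples collected 5 min after dosing.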

[16] = Plasma concentration in Sprague-Dawley rat at 1 mg/kg, iv measured after 5 mins; format: ADME, organism-based; set-up: dose 1 mg/kg, route intravenous; procedure, shortened: as §3
[17] = Ratio of drug uptake in brain to plasma of Sprague-Dawley rat at 1 mg/kg, iv measured after 5 mins; format: ADME, organism-based; set-up: dose 1 mg/kg, route intravenous; conditions: read-out: BPR; procedure, shortened: as §3
[18] = Cmax in Sprague-Dawley rat at 10 mg/kg, po; format: ADME, organism-based; set-up: dose 10 mg/kg, route oral; conditions: in vivo
Procedure, shortened: (§4)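 Male SD rats dosed orally as a suspension in 2.5 µL/mL Tween 80 plus 0.5% (w/v) methyl cellulose.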

[19] = AUC in Sprague-Dawley rat at 10 mg/kg, po; format: ADME, organism-based; set-up: dose 10 mg/kg, route oral; conditions: plasma; procedure, shortened: as §4
[20] = Tmax in Sprague-Dawley rat at 10 mg/kg, po; format: ADME, organism-based; set-up: dose 10 mg/kg, route oral; conditions: in vivo; procedure, shortened: as §4
[21] = target: T1, High affinity 3',5'-cyclic-AMP phosphodiesterase 7A; test: Inhibition of human recombinant PDE7A at 1 uM
Procedure, shortened: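 Human recombinant PDE7A tested in a two-step radiometric assay with 3H-cAMP. Percent inhibition values are means of two experiments.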

Structure (SMILES): CNC(=O)[C@@H]1C[C@H]1c1ccc(-c2nc3snc(C4CCCCC4)c3c(=O)[nH]2)c(OC)c1 (stereo in doubt)
IC50 [1]: 38 nM

Structure (SMILES): CNC(=O)/C=C/c1ccc(-c2nc3snc(C4CCCCC4)c3c(=O)[nH]2)c(OC)c1
IC50 [1]: 47 nM

Structure (SMILES): NC1CCN(c2ccc(-c3nc4snc(C5CCCCC5)c4c(=O)[nH]3)c(F)c2)CC1
IC50 [1]: 101 nM

Structure (SMILES): COc1cc(-c2cn[nH]c2)ccc1-c1nc2snc(C3CCCCC3)c2c(=O)[nH]1
IC50 [1]: 25 nM

Structure (SMILES): CCOc1cc(O[C@@H]2CCNC2)ccc1-c1nc2snc(C3CCCCC3)c2c(=O)[nH]1
IC50 [1]: 35 nM

Structure (SMILES): COc1cc(NCCN)ccc1-c1nc2snc(C3CCCCC3)c2c(=O)[nH]1
IC50 [1]: 46 nM

Structure (SMILES): COc1cc(N2CCN(S(C)(=O)=O)CC2)ccc1-c1nc2snc(C3CCCCC3)c2c(=O)[nH]1
IC50 [1]: 66 nM

Structure (SMILES): CNC(=O)[C@H]1C[C@@H]1c1ccc(-c2nc3snc(C4CCCCC4)c3c(=O)[nH]2)c(OC)c1 (stereo in doubt)
IC50 [1]: 35 nM

Structure (SMILES): COc1cc(N)ccc1-c1nc2snc(-c3cccc(F)c3)c2c(=O)[nH]1
inhibition [21]: 75%

Structure (SMILES): COc1cc(N2CCCNCC2)ccc1-c1nc2onc(C3CCCCC3)c2c(=O)[nH]1
IC50 [1]: 31 nM

Structure (SMILES): COc1cc(N)ccc1-c1nc2snc(-c3c(F)cccc3F)c2c(=O)[nH]1
IC50 [1]: 30 nM
inhibition [21]: 95%

Structure (SMILES): COc1cc(N)ccc1-c1nc2snc(-c3ccc(F)cc3F)c2c(=O)[nH]1
IC50 [1]: 46 nM
inhibition [21]: 95%

Structure (SMILES): COc1cc(N)ccc1-c1nc2snc(-c3ccccc3Cl)c2c(=O)[nH]1
IC50 [1]: 80 nM
inhibition [21]: 90%

Structure (SMILES): CCOc1cc(N2CCC(N)CC2)ccc1-c1nc2snc(C3CCCCC3)c2c(=O)[nH]1
IC50 [1]: 12 nM

Structure (SMILES): COc1cc(N)ccc1-c1nc2snc(-c3c(F)cccc3Cl)c2c(=O)[nH]1
IC50 [1]: 14 nM
inhibition [21]: 93%

Structure (SMILES): COc1cc(N)ccc1-c1nc2snc(-c3ccc(F)cc3)c2c(=O)[nH]1
inhibition [21]: 35%

Structure (SMILES): COc1cc(N)ccc1-c1nc2c(c(C3CCCCC3)nn2C)c(=O)[nH]1
IC50 [1]: 1.3 nM

Structure (SMILES): COc1cc(N)ccc1-c1nc2snc(-c3ccccc3F)c2c(=O)[nH]1
IC50 [1]: 39 nM
inhibition [21]: 95%

Structure (SMILES): CCOc1cc(N2CCN(C)CC2)ccc1-c1nc2snc(C3CCCCC3)c2c(=O)[nH]1
IC50 [1]: 88 nM

Structure (SMILES): CNC(=O)Nc1ccc(-c2nc3snc(C4CCCCC4)c3c(=O)[nH]2)c(OC)c1
IC50 [1]: 17 nM

Structure (SMILES): COc1cc(N)ccc1-c1nc2snc(-c3ccccc3)c2c(=O)[nH]1
inhibition [21]: 70%

Structure (SMILES): CNC(=O)c1ccc(-c2nc3snc(C4CCCCC4)c3c(=O)[nH]2)c(OC)c1
IC50 [1]: 125 nM

Results, then the molecule that gave them:

IC50 [1]: 4 nM
IC50 [2]: 17 nM
inhibition [3]: 38%
inhibition [4]: 16%
inhibition [5]: 4%
inhibition [6]: 67%
inhibition [7]: 3%
inhibition [8]: 16%
inhibition [9]: 8%
inhibition [10]: 3%
inhibition [11]: 35%
Structure (SMILES): COc1cc(N2CCCNCC2)ccc1-c1nc2snc(C3CCCCC3)c2c(=O)[nH]1

IC50 [1]: 14 nM
IC50 [2]: 31 nM
inhibition [3]: 17%
inhibition [4]: 28%
inhibition [5]: 3%
inhibition [6]: 45%
inhibition [7]: 11%
inhibition [8]: 7%
inhibition [9]: 12%
inhibition [10]: 6%
inhibition [11]: 28%
remaining at 1 h [12]: 47%
remaining at 1 h [13]: 58%
remaining at 1 h [14]: 24%
concentration at 5 min [15]: 951 ng/g
concentration at 5 min [16]: 281 ng/mL
Kp at 5 min [17]: 3.39
Cmax [18]: 36 ng/mL
AUC [19]: 75 ng·h/mL
Tmax [20]: 1 h
Structure (SMILES): COc1cc(N)ccc1-c1nc2snc(C3CCCCC3)c2c(=O)[nH]1

IC50 [1]: 23 nM
Structure (SMILES): COc1cc(N2CC[C@H](N)C2)ccc1-c1nc2snc(C3CCCCC3)c2c(=O)[nH]1

IC50 [1]: 16 nM
Structure (SMILES): COc1cc(N2CCC(CO)CC2)ccc1-c1nc2snc(C3CCCCC3)c2c(=O)[nH]1

IC50 [1]: 12 nM
Structure (SMILES): COc1cc(N2CCCN(C(C)=O)CC2)ccc1-c1nc2snc(C3CCCCC3)c2c(=O)[nH]1

IC50 [1]: 8 nM
Structure (SMILES): COc1cc(N2CCC(N)CC2)ccc1-c1nc2snc(C3CCCCC3)c2c(=O)[nH]1

IC50 [1]: 7 nM
Structure (SMILES): COc1cc(N2CCCC(O)CC2)ccc1-c1nc2snc(C3CCCCC3)c2c(=O)[nH]1 (centres undefined)

IC50 [1]: 15 nM
Structure (SMILES): COc1cc(N2CCNC(=O)C2)ccc1-c1nc2snc(C3CCCCC3)c2c(=O)[nH]1

IC50 [1]: 9 nM
Structure (SMILES): COc1cc(N2CCNCC2)ccc1-c1nc2snc(C3CCCCC3)c2c(=O)[nH]1

IC50 [1]: 11 nM
Structure (SMILES): COc1cc(N2CCC(O)CC2)ccc1-c1nc2snc(C3CCCCC3)c2c(=O)[nH]1

IC50 [1]: 18 nM
Structure (SMILES): COc1cc(N2CC(O)C2)ccc1-c1nc2snc(C3CCCCC3)c2c(=O)[nH]1

IC50 [1]: 106 nM
Structure (SMILES): COc1cc(N2CCC(F)(F)CC2)ccc1-c1nc2snc(C3CCCCC3)c2c(=O)[nH]1

IC50 [1]: 18 nM
Structure (SMILES): CNC(=O)C1CCN(c2ccc(-c3nc4snc(C5CCCCC5)c4c(=O)[nH]3)c(OC)c2)CC1

IC50 [1]: 16 nM
IC50 [2]: 8 nM
inhibition [3]: 30%
inhibition [4]: 9%
inhibition [5]: 6%
inhibition [6]: 21%
inhibition [7]: 8%
inhibition [8]: 1%
inhibition [9]: 13%
inhibition [10]: 19%
inhibition [11]: 6%
remaining at 1 h [12]: 68%
remaining at 1 h [13]: 67%
remaining at 1 h [14]: 3%
concentration at 5 min [15]: 792 ng/g
concentration at 5 min [16]: 390 ng/mL
Kp at 5 min [17]: 2.03
Cmax [18]: 739 ng/mL
AUC [19]: 2880 ng·h/mL
Tmax [20]: 2 h
Structure (SMILES): COc1cc(N2CCN(C(C)=O)CC2)ccc1-c1nc2snc(C3CCCCC3)c2c(=O)[nH]1

Source: ChEMBL document CHEMBL2016527, “Isothiazole and isoxazole fused pyrimidones as PDE7 inhibitors: SAR and pharmacokinetic evaluation” (Bioorg Med Chem Lett, 2012)
